In ChEMBL document CHEMBL1146567, “Isolation and structure of ruprechstyril from Ruprechtia tangarana” (2003) one finds Activity, MIC and EC50 data, which are given here for 7 molecules.

In brackets after ≈: the same amount, converted by molar mass. Activity calls are given as the source filed them.

One assay relates to Candida albicans. Briefly: Antimicrobial activity against Candida albicans up to 64 ug/mL by broth microdilution susceptibility assay. In kind it is functional, organism-based. Summed up:
(§1)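 Broth microdilution susceptibility testing. Growth inhibition read-out is reported as the minimum inhibitory concentration, in μg/mL.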

The next assay has as its system Enterobacter cloacae. The experiment in a line: Antimicrobial activity against Enterobacter cloacae up to 64 ug/mL by broth microdilution susceptibility assay. In kind it is functional, organism-based. Summed up:
as §1
In general terms: Broth dilution looks for growth in wells or tubes with falling amounts of substance.

The subject of another assay is P388. Briefly: Cytotoxicity against mouse P388 cells. In kind it is functional.
For assay [1], the system named is Micrococcus luteus. Briefly: Antimicrobial activity against Micrococcus luteus up to 64 ug/mL by broth microdilution susceptibility assay. It counts as functional, organism-based. Summed up: as §1
A further assay deals with Escherichia coli. Briefly: Antimicrobial activity against Escherichia coli up to 64 ug/mL by broth microdilution susceptibility assay. It counts as functional, organism-based. Summed up:
as §1

The test system of assay [2] is Stenotrophomonas maltophilia. The experiment in a line: Antimicrobial activity against Stenotrophomonas maltophilia up to 64 ug/mL by broth microdilution susceptibility assay. It counts as functional, organism-based. Summed up:
as §1

The next assay has as its system Neisseria gonorrhoeae. Briefly: Antimicrobial activity against Neisseria gonorrhoeae up to 64 ug/mL by broth microdilution susceptibility assay. In kind it is functional, organism-based. Summed up: as §1
A further assay has as its system Cryptococcus neoformans. The experiment in a line: Antimicrobial activity against Cryptococcus neoformans up to 64 ug/mL by broth microdilution susceptibility assay. It counts as functional, organism-based. In short, it runs like this:
as §1

Assay [3] deals with Enterococcus faecalis. The experiment in a line: Antimicrobial activity against Enterococcus faecalis up to 64 ug/mL by broth microdilution susceptibility assay. It counts as functional, organism-based. Summed up: as §1
For a further assay, the system named is Streptococcus pneumoniae. Briefly: Antimicrobial activity against Streptococcus pneumoniae up to 64 ug/mL by broth microdilution susceptibility assay. It counts as functional, organism-based. Summed up: as §1
A further assay deals with Staphylococcus aureus. The experiment in a line: Antimicrobial activity against Staphylococcus aureus up to 64 ug/mL by broth microdilution susceptibility assay. It counts as functional, organism-based. Summed up:
as §1

The subject of assay [4] is Micrococcus luteus. The experiment in a line: Antimicrobial activity against Micrococcus luteus by broth microdilution susceptibility assay. In kind it is functional. Summed up:
(§2)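 Broth microdilution susceptibility testing; the value recorded is the minimum inhibitory concentration of growth, given in μg/mL, and sometimes reported as a range.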

For assay [5], the system named is Enterococcus faecalis. Briefly: Antimicrobial activity against Enterococcus faecalis by broth microdilution susceptibility assay. It counts as functional. Summed up:
as §2

Usually MIC stands for the smallest concentration in the dilution series that meets the test's criterion for growth inhibition. Higher therefore signals a less susceptible organism.

`CCCCCc1cc2cc(OC)cc(O)c2c(=O)[nH]1`: the outcome (in the assay with Candida albicans; with Enterobacter cloacae; in the assay with P388; in the assay on Micrococcus luteus [1]; in the assay with Escherichia coli; in assay [2]) was inactive. Also, the result in the assay on Neisseria gonorrhoeae, in the assay on Cryptococcus neoformans, in the assay on Enterococcus faecalis [3], in the assay with Streptococcus pneumoniae and in the assay with Staphylococcus aureus was inactive.
For `COC(=O)c1cc(O)cc(OC)c1Oc1cc(C)cc(O)c1C(=O)OC`, the result (in the assay on Candida albicans; in the assay on Enterobacter cloacae; with P388; with Micrococcus luteus [1]; in the assay on Escherichia coli; in assay [2]) was inactive. For the same molecule, the outcome with Neisseria gonorrhoeae, in the assay on Cryptococcus neoformans, with Enterococcus faecalis [3], with Streptococcus pneumoniae and in the assay with Staphylococcus aureus was inactive.
`COc1c(OC)c2oc(=O)c3cc(O)c(OC)c4oc(=O)c(c1O)c2c43`: the result (with Candida albicans; in the assay with Enterobacter cloacae; in the assay with P388; in the assay with Micrococcus luteus [1]; in the assay on Escherichia coli; in assay [2]) was inactive. For the same molecule, the result in the assay on Neisseria gonorrhoeae, in the assay with Cryptococcus neoformans, with Enterococcus faecalis [3], in the assay with Streptococcus pneumoniae and with Staphylococcus aureus was inactive.
On to `COc1cc(C)c2c(=O)c3c(O)cc(OC)cc3oc2c1`, for which the result (in the assay with Candida albicans; with Enterobacter cloacae; with P388; in the assay on Micrococcus luteus [1]; in the assay with Escherichia coli; in assay [2]) was inactive. The result with Neisseria gonorrhoeae, in the assay with Cryptococcus neoformans, with Enterococcus faecalis [3], in the assay with Streptococcus pneumoniae and with Staphylococcus aureus was inactive.
Turning to `COC(=O)[C@]12Oc3ccc(-c4ccc5c(c4O)C(=O)C4=C(O)C[C@@H](C)[C@H](O)[C@@]4(C(=O)OC)O5)c(O)c3C(=O)C1=C(O)C[C@@H](C)[C@@H]2O` [SECALONIC ACID A], the MIC in the assay on Micrococcus luteus [4] was found to be 4 µg/mL (≈ 6.26 µM); in the assay on Enterococcus faecalis [5], 32 µg/mL (≈ 50.1 µM). For the same molecule, the EC50 with P388 (read-out: ED50 (the source's name)) was determined as 3.5 µg/mL (≈ 5.48 µM).
For the molecule `COc1cc(C)c(C(=O)Oc2cc(C)c(C(=O)O)c(OC)c2)c(O)c1`, the outcome (with Candida albicans; with Enterobacter cloacae; in the assay with P388; with Micrococcus luteus [1]; with Escherichia coli; in assay [2]) was inactive. Further, the result in the assay on Neisseria gonorrhoeae, in the assay on Cryptococcus neoformans, with Enterococcus faecalis [3], in the assay with Streptococcus pneumoniae and in the assay with Staphylococcus aureus was inactive.
Take `CC[C@H](/C=C/[C@@H](C)[C@H]1CC[C@H]2[C@@H]3CC=C4C[C@@H](O)CC[C@]4(C)[C@H]3CC[C@]12C)C(C)C`: the result in the assay with P388 was inactive.
